ERa coact pot: ER-alpha (human) coactivator binding potentiation | 86,000 tested, 1.3% active | TR-FRET ERalpha-LBD/SRC-Cy5 coactivator binding, 2 h; 100 = basal binding, no effect | AID 639 | coactivator binding (% of control), % at 25.6 µM; in the data active means activity above about 200%;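 further: binding measured in presence of low estradiol as agonist stimulus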
ERb coact inh: ER-beta (human) coactivator binding inhibition | Q92731 | TR-FRET ER-beta LBD / SRC1-Cy5 peptide binding; receptor agonist-loaded with 1 µM estradiol | inhibition, % at 25.6 µM | 86,000 tested, 1.3% active | AID 633;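 active means compounds whose percent inhibition of the receptor-coactivator binding signal exceeds about 50% in the single-dose screen, limit read from the data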
BAP1 inh: inhibitors of human BAP1 deubiquitinase. 72,000 tested, 0.48% active. calls only at 20 µM. recombinant BAP1, Ub-AMC hydrolysis fluorescence kinetic; stronger effect = lower value. AID 436. Q92560;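 active means activity remaining at or below 50% of control, provided the compound also passes the data quality filters; inactive means the rest, including low values that fail the filters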
ERa SRC1 inh: ER-alpha (human) coactivator binding inhibition; 86,000 tested, 1.7% active; TR-FRET ER-alpha LBD / SRC-1 peptide, estradiol-bound; inhibition, % at 25.6 µM; AID 629; P03372; in the data active means inhibition above about 50%
SF1 activator: SF-1 (human) activation | CHO-K1 Gal4-SF-1 LBD luciferase reporter; % increase over DMSO SF-1-specific signal | activation, % at 10 µM | 65,000 tested, 1.9% active | AID 522;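 active means activation above the mean activation of all tested compounds plus 3 SD, cut at about 50% in these data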
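material = CHO-K1 cells with Gal4–hSF-1 LBD chimera plus Gal4-driven luciferase | compound = 10 µM single point, 1% DMSO | incubation = 20 h compound exposure at 37 °C after 1 h cell settling | measured by = SteadyLite luciferase luminescence | evaluation = percent activation relative to DMSO median and mock-transfected background | control set = DMSO negative control and −SF1 background wells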
RORa activator: RORA (human) activation; P35398; CHO-K1 Gal4-RORA LBD luciferase reporter, luminescence; percent increase over mock-subtracted basal signal; activation, % at 10 µM; 65,000 tested, 1.5% active; AID 560;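 active means activation above the mean of all tested compounds plus 3 SD, cut at about 49% in these data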
BAP1 inh conf: confirmation of human BAP1 enzyme inhibitors; % of control activity, % at 20 µM; purified BAP1, Ub-ethyl ester hydrolysis, HPLC; stronger effect = lower value; 310 tested, 8% active; shares compounds with BAP1 inh;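 active means percent of control activity at or below 60%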
Each line names hits and unclear results; the compound was inactive in the other large screens (follow-up assays come after a bar, where shown); [ ] = another dose, or the depositor's remark. An excerpt weighted towards active compounds, which were near 5.1% of everything screened.

CCOc1ccccc1-n1c(O)c(C=NCc2ccc3c(c2)OCO3)c(=O)[nH]c1=O	none
O=P(Nc1cccc(F)c1)(Oc1ccccc1Cl)Oc1ccccc1Cl	none (no result: ERa coact pot, ERb coact inh, ERa SRC1 inh, SF1 activator, RORa activator)
Cc1ccc(C)c(N2CCNCC2)c1	none (no result: ERa coact pot, ERb coact inh, ERa SRC1 inh, SF1 activator, RORa activator)
O=C1NC(=O)C(=Cc2cn(CCOc3ccc4c(c3)OCO4)c3ccccc23)C(=O)N1	ERb coact inh 59.8[fluorescence artefact?], ERa SRC1 inh 84.1[fluorescence artefact?] (no result: BAP1 inh, SF1 activator, RORa activator)
CCn1ncc(/C=C2/CC3C4CC=C5CC(O)CCC5(C)C4CCC3(C)C2=O)c1C (stereo unspecified)	ERa coact pot 541.8[fluorescence artefact?] (no result: BAP1 inh, SF1 activator, RORa activator)
O=C(Nc1cccnc1)c1c(O)c2c(n(Cc3ccccc3)c1=O)CCCC2	BAP1 inh active | BAP1 inh conf inactive
C[C@H]1CCC[C@@H](O)CCC/C=C/c2cc(O)cc(O)c2C(=O)O1	ERa coact pot 466.0 (no result: BAP1 inh)
Nc1ccnn1C1CCNCC1	ERb coact inh 95.5[fluorescence artefact?], ERa SRC1 inh 96.1[fluorescence artefact?]
COC(=O)c1cc2c(cn1)[nH]c1ccccc12	BAP1 inh active (no result: ERa coact pot, ERb coact inh, ERa SRC1 inh, SF1 activator, RORa activator)
CN(C)CCN=Cc1c(O)n(CCC2=CCCCC2)c(=O)[nH]c1=O	none
COc1ccc(C(=O)Nc2ccc(Cl)cc2C(=O)c2ccccc2Cl)c(OC)c1	none (no result: ERa coact pot, ERb coact inh, ERa SRC1 inh, SF1 activator, RORa activator)
CC[C@@H](CO)NC(=O)[C@@H]1C=C2c3cccc4c3c(cn4C)C[C@H]2N(C)C1	ERb coact inh 51.5[fluorescence artefact?]
CC[C@@H](CO)NC(=O)[C@@H]1C=C2c3cccc4[nH]cc(c34)C[C@H]2N(C)C1	none (no result: ERa coact pot, ERb coact inh, ERa SRC1 inh, SF1 activator, RORa activator)
COCCOC(=O)c1c(N)n(Cc2ccco2)c2nc3ccccc3nc12	none (not shown: BAP1 inh) | BAP1 inh conf inactive
CCCCn1c(=O)c(C(=O)NCc2ccncc2)c(O)c2ccccc21	BAP1 inh active | BAP1 inh conf inactive
Nc1nn[nH]n1	none (no result: ERa coact pot, ERb coact inh, ERa SRC1 inh, SF1 activator, RORa activator)
O=C(Nc1ccc(Br)cc1C(=O)c1ccccc1Cl)c1ccco1	none (no result: ERa coact pot, ERb coact inh, ERa SRC1 inh, SF1 activator, RORa activator)
O=C(Nc1ccncc1)c1c(O)c2ccccc2n(Cc2ccccc2)c1=O	none
Cc1ccc(S(=O)(=O)Cc2ccc(C(=O)N3CCC4(CC3)OCCO4)o2)cc1	ERb coact inh 55.8, ERa SRC1 inh 50.8
O=c1[nH]c(=O)n(CCc2ccccc2)c(O)c1C=NCc1ccc2c(c1)OCO2	ERa coact pot 266.9[fluorescence artefact?], ERa SRC1 inh 54.6[fluorescence artefact?] (no result: BAP1 inh, SF1 activator, RORa activator)
COc1cc(C)c(CNCCc2ccccc2OC)cc1C	none (no result: ERa coact pot, ERb coact inh, ERa SRC1 inh, SF1 activator, RORa activator)
CCOC(=O)c1cc2c(cn1)[nH]c1ccccc12	none
CC(=O)Oc1ccc(C(=O)Nc2ccc(Cl)cc2C(=O)c2ccccc2)cc1	none (no result: ERa coact pot, ERb coact inh, ERa SRC1 inh, SF1 activator, RORa activator)
CC1CCC/C=C/C2CC(O)CC2C(O)/C=C/C(=O)O1 (stereo unspecified)	none (no result: BAP1 inh, SF1 activator, RORa activator)
Cc1cc(/C=C2/C(=O)NC(=O)N(c3ccccc3)C2=O)c(C)n1-c1ccc(F)cc1	ERa SRC1 inh 51.6 (no result: BAP1 inh, SF1 activator, RORa activator)
N#Cc1c(/N=C/c2c(O)n(Cc3ccco3)c(=O)[nH]c2=O)sc2c1CCCC2	ERb coact inh 74.8
CNc1ccc2oc(C[C@H]3O[C@@]4(CC[C@H]3C)O[C@H]([C@H](C)C(=O)c3ccc[nH]3)[C@H](C)C[C@H]4C)nc2c1C(=O)O	BAP1 inh active (no result: ERa coact pot, ERb coact inh, ERa SRC1 inh, SF1 activator, RORa activator)
O=c1[nH]c(=O)n(CCC2=CCCCC2)c(O)c1C=Nc1cccc(F)c1	ERa coact pot 254.3 (no result: BAP1 inh, SF1 activator, RORa activator)
COc1ccccc1-n1c(C=Cc2ccccc2[N+](=O)[O-])nc2ccccc2c1=O	none (no result: ERa coact pot, ERb coact inh, ERa SRC1 inh, SF1 activator, RORa activator)
O=C(C1CC(c2ccc(Cl)c(Cl)c2)=NO1)N1CCC2(CC1)OCCO2 (stereo unspecified)	RORa activator 73.2
O=C(Nc1ccc(Cl)cc1C(=O)c1ccccc1)c1ccc(Br)cc1	none (no result: ERa coact pot, ERb coact inh, ERa SRC1 inh, SF1 activator, RORa activator)
COc1cc(C(=O)OC2CC3CCC(C2)N3C)cc(OC)c1OC (stereo unspecified)	none (no result: ERa coact pot, ERb coact inh, ERa SRC1 inh, SF1 activator, RORa activator)
O=C(Nc1ccc(Br)cc1C(=O)c1ccccc1Cl)c1ccc([N+](=O)[O-])cc1	none (no result: ERa coact pot, ERb coact inh, ERa SRC1 inh, SF1 activator, RORa activator)
COc1ccccc1OCCCn1cc(C(=O)c2ccco2)c2ccccc21	SF1 activator 51.7, RORa activator 64.9 (not shown: BAP1 inh)
Nc1ccccc1N=Cc1c(O)n(CCC2=CCCCC2)c(=O)[nH]c1=O	ERa SRC1 inh 57.0, SF1 activator 78.5
Cc1nn(C)c(C)c1/C=C1/CC2C3CC=C4CC(O)CCC4(C)C3CCC2(C)C1=O (stereo unspecified)	none (no result: BAP1 inh, SF1 activator, RORa activator)
O=C(C1CC(c2ccc(F)cc2)=NO1)N1CCC2(CC1)OCCO2 (stereo unspecified)	none (no result: BAP1 inh, SF1 activator, RORa activator)
COc1ccc(C2NCc3ccc4c(c3-n3cccc32)OCO4)cc1O (stereo unspecified)	RORa activator 49.5
COc1cccc(C2=NOC(C(=O)N3CCC4(CC3)OCCO4)C2)c1 (stereo unspecified)	SF1 activator 56.5

Source: PubChem (several laboratories)
